Here are results for one compound from article PMC3581696 (The Journal of General Physiology, 2013).

This test concerns the target T1, mEAG1 Δ2–173 channels (Mus musculus, UniProt Q60603).
T1 sequence (Q60603 with tags, fused parts or gaps): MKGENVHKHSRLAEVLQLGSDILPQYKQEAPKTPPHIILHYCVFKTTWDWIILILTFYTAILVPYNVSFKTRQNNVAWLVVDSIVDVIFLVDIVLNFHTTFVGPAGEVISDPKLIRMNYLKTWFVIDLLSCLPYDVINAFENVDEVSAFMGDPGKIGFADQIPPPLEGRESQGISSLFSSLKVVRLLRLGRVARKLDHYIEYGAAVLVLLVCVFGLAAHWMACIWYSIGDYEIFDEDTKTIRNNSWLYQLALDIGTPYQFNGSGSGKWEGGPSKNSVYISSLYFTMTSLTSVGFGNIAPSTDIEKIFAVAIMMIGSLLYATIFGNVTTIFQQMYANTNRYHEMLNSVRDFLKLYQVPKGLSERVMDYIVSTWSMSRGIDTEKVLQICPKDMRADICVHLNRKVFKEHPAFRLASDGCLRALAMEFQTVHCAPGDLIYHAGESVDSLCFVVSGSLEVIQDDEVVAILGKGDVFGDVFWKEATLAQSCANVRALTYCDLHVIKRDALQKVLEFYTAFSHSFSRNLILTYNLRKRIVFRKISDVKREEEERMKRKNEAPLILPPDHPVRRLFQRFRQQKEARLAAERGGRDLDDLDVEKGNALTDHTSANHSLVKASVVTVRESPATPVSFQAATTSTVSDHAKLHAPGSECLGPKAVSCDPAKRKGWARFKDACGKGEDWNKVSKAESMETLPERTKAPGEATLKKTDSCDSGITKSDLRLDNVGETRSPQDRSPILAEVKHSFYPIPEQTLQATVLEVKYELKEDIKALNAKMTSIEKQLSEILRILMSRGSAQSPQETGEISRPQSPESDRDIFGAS
As to the kind of experiment: Inside-out patch-clamp of amino-terminal deletion mutant channels. It is filed as cell-based. A digest of the protocol:
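Δ2–173 mEAG1 was expressed in Xenopus oocytes and recorded in inside-out patches in symmetric 130 mM KCl/HEPES/EDTA, pH 7.2, held at −100 mV. Steps of 3 s from −100 to +100 mV (20-mV increments) returned to −100 mV for 1 s, with 0 or 30 µM flavonoid. Conductance–voltage data were fit with a product of two Boltzmann functions, with inactivation parameters and activation slope held fixed. The −100 mV tail after a step to −40 mV was fit with a single exponential.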
For orientation: In patch-clamp work, channel activity is measured electrically.

For `O=c1c(O)c(-c2ccc(O)c(O)c2)oc2cc(O)ccc12` [Fisetin, 2-(3,4-dihydroxyphenyl)-3,7-dihydroxychromen-4-one], where the note is “30 µM fisetin, average”, the “increase of peak conductance after a step to −40 mV” value is 1.7 fold. The “time constant of deactivation” value (with 30 µM fisetin, after a step to −40 mV, 117 ± 1 ms without, n = 3) is 375 ± 36 ms. Further, the “time constant of deactivation (tail currents of Fig. 5 C)” value (with 30 µM fisetin, tail at −100 mV after step to −40 mV, 116 ms without) came out at 239 ms.
